The full list was thinned out, with hits kept by preference.
Insulin prom act: TRM-6 insulin promoter activation; 0.81% of 130,000 active; AID 1296; activation, % at 2 µM; TRM-6 cells, insulin promoter eGFP reporter, imaging; plate-scaled: unstimulated 0, stimulated control 100;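 active means activation at 2 µM above a set limit, confirmed on inspection of the cell images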;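 further: share of cells whose green reporter signal exceeds an intensity cutoff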
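Material: Human fetal islet-derived TRM-6 cells with tamoxifen-inducible insulin promoter–eGFP reporter | Medium: Low-glucose (5.5 mM) medium with tamoxifen | Probe or stimulus: Tamoxifen inducer, 0.75 µM, in seeding medium | Schedule: Tamoxifen pre-incubation 15 h overnight, then compound exposure 48 h at 37 °C | Detection: High-content imaging of fixed cells with Hoechst nuclear stain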
Numbers stand for hits; 0 = inactive; + = active, no number; [ ] = dose if it differs, or a comment.

SMILES	Insulin prom act
CC(Oc1ccc(Cl)cc1Cl)C(=O)NC1CCSC1=O (centres undefined)	0
CN(CC(=O)N1CCCC1)S(=O)(=O)c1ccc(Cl)cc1	0
CCc1ccc(N2C(=O)CC(N3CCC(C(=O)OC)CC3)C2=O)cc1 (centres undefined)	543
COC(=O)c1cc2sccc2n1CC(=O)N1CCCc2ccccc21	192.9
O=C(O)CC(c1ccccc1)c1ccccc1	0
O=C(Nc1cc(S(=O)(=O)N2CCCCC2)ccc1Cl)c1ccccc1NS(=O)(=O)c1ccc(F)cc1	525
COc1ccc(C2CC(=O)N(CCCN(C)CCc3ccc(OC)c(OC)c3)C2)cc1 (centres undefined)	0
COCC(=O)N(c1ccc(C(C)C)cc1)C1C=CS(=O)(=O)C1 (centres undefined)	422.2
Cc1ccc(CC(=O)N2CCN(c3ccccn3)CC2)cc1	0
COc1ccc(OC)c(S(=O)(=O)Nc2ccc(O)c3ccccc23)c1	450
CC1=NN(c2cccc(C(=O)O)c2)C(=O)/C1=C\C=C\c1ccco1	456
N#C/C(=C\C1CC2C=CC1C2)c1nc2ccccc2[nH]1 (centres undefined)	0
Cc1nc(N(C)C)ncc1C(=O)O	0
O=C(Nc1nccs1)c1cccc(S(=O)(=O)N2CCCCC2)c1	0
Oc1c(Br)cc(C2N=C(c3ccccc3Cl)NO2)cc1Br (centres undefined)	0
CC1=NC(C(F)(F)F)(C(F)(F)F)C(C#N)=C(C)N1	0
CCOC(=O)c1c(-c2ccccc2Cl)csc1NC(=O)CSc1nc(C)cc(=O)[nH]1	0
Cc1cc(NS(=O)(=O)c2ccc(NC(=O)CCCOc3ccc(Cl)cc3)cc2)no1	127.3
CCOC(=O)c1sc(NC(=O)CCCn2nc([N+](=O)[O-])cc2C)c(C(=O)OCC)c1C	0
CCN1CCN(C(c2cccs2)C(C)NC(=O)C(C)C)CC1 (centres undefined)	0
CC1CCCCC1NC(=S)NC(=O)c1ccccc1Br (centres undefined)	0
Cc1ccccc1NC(=O)C(C)O/N=C/c1cccc([N+](=O)[O-])c1 (centres undefined)	0
CC(NC(=O)c1ccc(C23CC4CC(CC(C4)C2)C3)cc1)C(=O)O (centres undefined)	0
Cc1ccc(NC(=O)C(=O)NCCN2CCN(S(=O)(=O)c3ccccc3)CC2)cc1C	0
Cc1ccc(S(=O)(=O)N2CCOCC2)cc1C(=O)Nc1c(C)n(C)n(-c2ccccc2)c1=O	0
SMILES	Insulin prom act
NC(=O)[C@@H]1CCCNc2c(I)cc([N+](=O)[O-])cc2C(=O)N[C@@H](Cc2ccccc2)C(=O)N[C@@H](Cc2cnc[nH]2)C(=O)N1	285
Cc1ccc(NC(=O)C2CCCN2C(=O)Oc2ccccc2)cc1C (centres undefined)	0
Cc1cc(N2CCC(C)CC2)nc(NCc2ccccc2)n1	0
CN1/C(=C\C=C2/C(=O)Oc3ccccc3C2=O)C(C)(C)c2ccccc21	223
O=C(NCc1ccco1)c1ccc(-c2ccccc2Cl)o1	0
COc1cc(/C=C(\NC(C)=O)C(=O)Nc2cccc(O)c2)ccc1OC(C)=O	0
COc1ccccc1N1CCN(C(CNC(=O)c2ccc3c(c2)OCO3)c2cccnc2)CC1 (centres undefined)	0
O=C(CCC(=O)OCCCC(F)(F)C(F)(F)F)Nc1ccccc1	0
CCOC(=O)C(CC)Sc1ncnc2nc[nH]c12 (centres undefined)	0
CCC(=O)Oc1c(-c2ccccc2)c2nc3ccccc3nc2c2ccccc12	0
COC(=O)c1cn(NC(=O)c2ccc([N+](=O)[O-])c(C)c2)c(=O)c2ccccc12	320
C=C(C)CN1CCN(c2ccc(N3C(=O)CCCC3=O)cc2[N+](=O)[O-])CC1	0
CCOC(=O)C(=CNc1ccc2c(c1)nnn2-c1ccc(Cl)cc1)C(=O)OCC	0
CC(C)OCCCNS(=O)(=O)c1ccc2ccccc2c1	0
COc1ccc(-c2noc(CN(C(=O)c3cccs3)C(C)C)n2)cc1	0
CCCS(=O)c1nc(C)cc(C)c1S(C)(=O)=O (centres undefined)	0
COCCNC(=O)C(C)Oc1ccc(Cl)cc1Cl (centres undefined)	0
CCOC(=O)N1CCC(NC(=O)c2cn(-c3ccc(OC)cc3)c(=O)c3ccccc23)CC1	0
Cn1cc(/C=N/NC(=O)COc2ccccc2[N+](=O)[O-])c2ccccc21	0
Cc1cccc(C)c1OC(=O)CSc1nnc(-c2ccccc2O)o1	0
CCOC(=O)c1oc2ccccc2c1NC(=O)COC	0
COC(=O)C1C(=O)NCC1c1ccccc1 (centres undefined)	0
CCOC(=O)c1cc2sccc2n1CC(=O)N1CCCc2ccccc21	0
CC(=O)Nc1ccc(NC(=O)CSc2nc(C)nc3sc(C)c(C)c23)cc1	0
C/C(=N\NC(=O)c1c(Cl)c(C)nn1C)c1cccc(NC(=O)COc2ccc(Cl)cc2)c1	0
SMILES	Insulin prom act
COc1cccc(CNC(=O)C2=C(C)C(=O)OC23CCC(C)CC3)c1 (centres undefined)	0
Cc1cc(NC(=O)COC(=O)COc2ccc3c(c2)CCC3)no1	0
CC(Oc1ccccc1)C(=O)Nc1ccc(C(N)=O)cc1 (centres undefined)	174.2
Cc1ccc(C)c(S(=O)(=O)NCC(=O)Nc2sc3c(c2C(N)=O)CCC(C)C3)c1 (centres undefined)	0
Cc1c(OCc2ccccc2)c(=O)ccn1Cc1ccc(Cl)cc1	0
C=CCn1c(SCCOc2ccc(OC)cc2)nnc1C(C)NC(=O)c1ccc(OC)cc1 (centres undefined)	0
CCCCN1C(=O)C2C(C(=O)Nc3cccc(OC)c3)C3C=CC2(O3)C1C(=O)NC1CCCCC1C (centres undefined)	0
O=S(=O)(NCc1ccc2c(c1)OCO2)c1cccc(S(=O)(=O)N2CCOCC2)c1	0
CCOC(=O)C(Cc1ccc(Cl)cc1Cl)c1ccno1 (centres undefined)	0
CC(=O)c1sc(NC(=O)COc2ccc(Cl)cc2Cl)nc1C	290
O=C(Nc1ccnc(-c2ccncc2)n1)c1ccc(F)cc1	340
CCn1ncc(Br)c1C(=O)Nc1ccc(F)c([N+](=O)[O-])c1	0
CNC(=S)N(Cc1ccc(OC)cc1)Cc1cc2ccc(C)cc2[nH]c1=O	0
CCOC(=O)N1CCN(C2OC(=O)c3ccccc32)CC1 (centres undefined)	459
CCCCC(CC)CNC(=O)Cn1c(=S)[nH]c2ncccc2c1=O (centres undefined)	0
CCCCN1C(=O)C2(NNc3ccccc3O2)c2ccccc21 (centres undefined)	170.0
Cc1cc(OCC(=O)N(C(C)C)C(C)C)cc(C)c1Br	0
N#C/C(=C/c1ccc(N2CCCCCC2)o1)c1cccc(F)c1	0
CCCCCC(=O)NNC1=NCC(Cc2cccc(Cl)c2)S1 (centres undefined)	0
CCOC(=O)CCC(=O)c1c(C)oc2ccc(OC)cc12	0
O=C(CCc1nc2ccccc2[nH]c1=O)OCC(=O)c1ccc(Cl)cc1	0
COc1ccc(NC(=O)C2CCCN2S(=O)(=O)c2ccc(C)cc2)cc1 (centres undefined)	0
COC(=O)Cc1ccc(NC(=O)c2cccs2)cc1	460
CCN(C(=O)CCc1nc(-c2ccccc2F)no1)c1cc(OC)ccc1OC	0
COc1cccc(NC(=O)C2C3C=CC4(O3)C2C(=O)N(C(C)C)C4C(=O)NC2CCCCC2C)c1 (centres undefined)	0
SMILES	Insulin prom act
N#Cc1sc2nc(-c3cccs3)cc(-c3ccccc3)c2c1N	0
COC(=O)N[C@H](CC(C)=O)c1cccc(C(F)(F)F)c1	0
O=c1c2ccccc2nc(SCc2nc(-c3ccccc3)no2)n1-c1ccc(F)cc1	0
O=S(=O)([O-])CCC[n+]1c(SCCCS(=O)(=O)O)sc2ccc(Cl)cc21	0
Cc1nnc(SCc2cccc([N+](=O)[O-])c2)[nH]c1=O	0
CN(C)S(=O)(=O)c1cccc(NC(=S)N(CCC#N)Cc2cccnc2)c1	453
O=[N+]([O-])c1ccc(Cl)c(/C=N/NC(=S)Nc2ccccc2)c1	0
